Values after ≈ are worked out from the molar mass of the structure shown. Active and inactive are the calls of the source. The calls are words filed in the database; no cut-off is given here.
Tests used:
Staphylococcus aureus [1] = test: Antibacterial activity against methicillin-resistant Staphylococcus aureus ATCC 33591 after 16 to 20 hrs by CLSI method; format: functional, organism-based
Staphylococcus aureus [2] = test: Antibacterial activity against Staphylococcus aureus ATCC 29213 by CLSI method; format: functional, organism-based
[3] = Selectivity index, ratio of cytotoxicity for pig LLC-PK1 cells to IC50 for Cryptococcus neoformans ATCC 90113; format: toxicity, cell-based; settings: read-out: Selectivity Index
Vero = test: Cytotoxicity against African green monkey Vero cells assessed as cell viability after 48 hrs by neutral red uptake assay; format: cell-based; settings: chlorocebus sabaeus
Method in brief: (§1)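 Neutral red uptake assay in human cancer lines SK-MEL, KB, BT-549 and SK-OV-3 and in noncancerous mammalian kidney cells VERO and LLC-PK1. The highest tested concentration was 10 μg/mL.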

LLC-PK1 = test: Cytotoxicity against pig LLC-PK1 cells assessed as cell viability after 48 hrs by neutral red uptake assay; format: cell-based, Sus scrofa; settings: llc-pk1, 48 h; method in brief: as §1
Aspergillus fumigatus = test: Antifungal activity against Aspergillus fumigatus by CLSI method; format: functional, organism-based
[4] = Selectivity index, ratio of cytotoxicity for human SK-MEL cells to IC50 for Cryptococcus neoformans ATCC 90113; format: toxicity, cell-based; settings: read-out: Selectivity Index
Nakaseomyces glabratus = test: Antifungal activity against Candida glabrata by CLSI method; format: functional, organism-based
Cryptococcus neoformans [5] = test: Antifungal activity against Cryptococcus neoformans ATCC 90113 after 70 to 74 hrs by CLSI method; format: functional, organism-based; settings: for IC50 / MIC: Cryptococcus neoformans, ATCC 90113
Method in brief: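 Growth inhibition of C. neoformans per the CLSI protocol. […] MIC is the lowest test concentration with no detectable growth. MFC is the lowest concentration killing 100% of the organism.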

KB = test: Cytotoxicity against human KB cells assessed as cell viability after 48 hrs by neutral red uptake assay; format: cell-based; method in brief: as §1
Escherichia coli = test: Antibacterial activity against Escherichia coli ATCC 35218 after 16 to 20 hrs by CLSI method; format: functional, organism-based
[6] = Selectivity index, ratio of cytotoxicity for human KB cells to IC50 for Cryptococcus neoformans ATCC 90113; format: toxicity, cell-based; settings: read-out: Selectivity Index
SK-MEL = test: Cytotoxicity against human SK-MEL cells assessed as cell viability after 48 hrs by neutral red uptake assay; format: cell-based; method in brief: as §1
[7] = Selectivity index, ratio of cytotoxicity for African green monkey Vero cells to IC50 for Cryptococcus neoformans ATCC 90113; format: toxicity, cell-based; settings: read-out: Selectivity Index
SK-OV-3 = test: Cytotoxicity against human SKOV3 cells assessed as cell viability after 48 hrs by neutral red uptake assay; format: cell-based; settings: sk-ov-3, 48 h; method in brief: as §1
Candida albicans = test: Antifungal activity against Candida albicans by CLSI method; format: functional, organism-based
BT-549 = test: Cytotoxicity against human BT549 cells assessed as cell viability after 48 hrs by neutral red uptake assay; format: cell-based; settings: bt-549, 48 h; method in brief: as §1
[8] = Selectivity index, ratio of cytotoxicity for human SKOV3 cells to IC50 for Cryptococcus neoformans ATCC 90113; format: toxicity, cell-based, SK-OV-3; settings: read-out: Selectivity Index
[9] = Selectivity index, ratio of cytotoxicity for human BT549 cells to IC50 for Cryptococcus neoformans ATCC 90113; format: toxicity, cell-based, BT-549; settings: read-out: Selectivity Index
Cryptococcus neoformans [10] = test: Ratio of amphotericin B MFC to compound MFC for Cryptococcus neoformans ATCC 90113 after 70 to 74 hrs by CLSI method; format: functional
Pichia kudriavzevii = test: Antifungal activity against Candida krusei by CLSI method; format: functional, organism-based
[11] = Retention time of the compound by reverse phase HPLC analysis; format: physicochemical
Method in brief: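 Reverse-phase HPLC on a C-18 column (25 cm × 4.6 mm, 5 μM) at 1 mL/min over 40 min. The gradient ran 85−5% with A = 0.1% TFA in H2O and B = 0.1% TFA in CH3CN. Detection was at 220 nm.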

[12] = Staphylococcus aureus, ATCC 33591
[13] = Staphylococcus aureus, ATCC 33591, read-out: IC50

SMILES	selectivity ratio [3]	Activity (Vero) [µg/mL]	Activity (LLC-PK1) [µg/mL]	Activity (Aspergillus fumigatus)	selectivity ratio [4]	Activity (Nakaseomyces glabratus)	MFC100 (Cryptococcus neoformans [5]) [µg/mL]	IC50 (Cryptococcus neoformans [5]) [µg/mL]	MIC (Cryptococcus neoformans [5]) [µg/mL]	Activity (KB) [µg/mL]	Activity (Escherichia coli)	selectivity ratio [6]	Activity (SK-MEL) [µg/mL]	selectivity ratio [7]	Activity (SK-OV-3) [µg/mL]	Activity (Candida albicans)	Activity (BT-549) [µg/mL]	selectivity ratio [8]	selectivity ratio [9]	Ratio (Cryptococcus neoformans [10])	further results
N=C(N)NCCC[C@H](NC(=O)[C@H](Cc1c[nH]c(-c2ccc(-c3ccccc3)cc2)n1)NC(=O)[C@@H](N)CCCNC(=N)N)C(=O)NCc1ccccc1	> 100	> 10	> 10	inactive	> 100	inactive	0.16 (≈ 0.226 µM)	0.1 (≈ 0.141 µM)	0.16 (≈ 0.226 µM)	> 10	inactive	> 100	> 10	> 100	> 10	inactive	> 10	> 100	> 100	8	IC50 (Staphylococcus aureus [1]): Not Active; MBC100 (Staphylococcus aureus [1]): inactive; MIC (Staphylococcus aureus [1]): inactive; IC50 (Staphylococcus aureus [2]): 15.4 µg/mL (≈ 21.7 µM); MBC100 (Staphylococcus aureus [2]): inactive; MIC (Staphylococcus aureus [2]): inactive; Activity (Pichia kudriavzevii): inactive
COc1ccc(-c2nc(C[C@H](NC(=O)[C@@H](N)CCCNC(=N)N)C(=O)N[C@@H](CCCNC(=N)N)C(=O)NCc3ccccc3)c[nH]2)cc1	> 23.3	> 10	> 10	inactive	> 23.3	inactive	0.63 (≈ 0.951 µM)	0.43 (≈ 0.649 µM)	0.63 (≈ 0.951 µM)	> 10	inactive	> 23.3	> 10	> 23.3	> 10	inactive	> 10	> 23.3	> 23.3	2	Activity (Pichia kudriavzevii): inactive
CC(C)(C)OC(=O)N[C@@H](CCCNC(=N)N)C(=O)N[C@@H](Cc1c[nH]c(-c2ccc(-c3ccccc3)cc2)n1)C(=O)N[C@@H](CCCNC(=N)N)C(=O)NCc1ccccc1	> 50	> 10	> 10	inactive	> 50	inactive	0.31 (≈ 0.383 µM)	0.2 (≈ 0.247 µM)	0.31 (≈ 0.383 µM)	> 10	inactive	> 50	> 10	> 50	> 10	inactive	> 10	> 50	> 50	4	MBC100 (Staphylococcus aureus [1]): 20 µg/mL (≈ 24.7 µM); MIC (Staphylococcus aureus [1]; [12]): 20 µg/mL (≈ 24.7 µM); IC50 (Staphylococcus aureus [1]; [13]): 10.8 µg/mL (≈ 13.3 µM); IC50 (Staphylococcus aureus [2]): 6.88 µg/mL (≈ 8.5 µM); MBC100 (Staphylococcus aureus [2]): inactive; MIC (Staphylococcus aureus [2]): 20 µg/mL (≈ 24.7 µM); Retention_time [11]: 24.04 min; Activity (Pichia kudriavzevii): inactive
CC(C)(C)OC(=O)N[C@@H](CCCNC(=N)N)C(=O)N[C@@H](Cc1c[nH]c(-c2ccc(C(C)(C)C)cc2)n1)C(=O)N[C@@H](CCCNC(=N)N)C(=O)NCc1ccccc1	> 55.6	> 10	> 10	inactive	> 55.6	inactive	0.63 (≈ 0.798 µM)	0.18 (≈ 0.228 µM)	0.63 (≈ 0.798 µM)	> 10	inactive	> 55.6	> 10	> 55.6	> 10	inactive	> 10	> 55.6	> 55.6	2	MBC100 (Staphylococcus aureus [1]): inactive; MIC (Staphylococcus aureus [1]; [12]): 20 µg/mL (≈ 25.3 µM); IC50 (Staphylococcus aureus [1]; [13]): 11.5 µg/mL (≈ 14.6 µM); IC50 (Staphylococcus aureus [2]): 12.5 µg/mL (≈ 15.9 µM); MBC100 (Staphylococcus aureus [2]): inactive; MIC (Staphylococcus aureus [2]): 20 µg/mL (≈ 25.3 µM); Retention_time [11]: 24.41 min; Activity (Pichia kudriavzevii): inactive
